The source made the active and inactive calls.

Usually IC50 stands for the point on the concentration scale where inhibition reaches its midpoint.

The target in assay [1] is Neurogenic locus notch homolog protein 1 (Homo sapiens) (UniProt P46531). The assay is described as follows: Inhibition of NOTCH1 signalling in human KOPTK1 cells harboring activating Notch1 gene mutations assessed as reduction in N1Val protein expression at 2.5 uM incubated for 36 hrs by Western blot analysis. Format: cell-based. A digest of the protocol:
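KOPTK1 cells exposed 36 h to 2.5 μM compound or DMSO; endogenous activated Notch1 intracellular domain (N1Val) detected by Western blot with β-actin loading control; relative levels quantified by optical densitometry versus DMSO.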
A general note: In western blotting, separated proteins are transferred to a membrane and probed.

For assay [2], the system named is KOPTK1. The assay is described as follows: Antiproliferative activity against human KOPTK1 cells harboring activating Notch1 gene mutations assessed as reduction in cell viability incubated for 36 hrs by MTS assay. It is filed as functional, cell-based. Particulars: KOPTK1, 36 h. A digest of the protocol: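 Dose–response MTS proliferation assay in KOPTK1 cells at 0, 0.5, 1, 2.5, 5, 10, 20 and 50 μM for 36 h; IC50 taken as half-maximal growth-inhibitory concentration; three independent experiments in triplicate, mean ± SD.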
For orientation: Tetrazolium dyes change colour on reduction, which living cells bring about.

In assay [3] the test system is KOPTK1. The assay can be described thus: Antiproliferative activity against human KOPTK1 cells harboring activating Notch1 gene mutations assessed as reduction in cell viability at 2.5 uM incubated for 36 hrs by MTS assay. It is filed as functional. A digest of the protocol: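 Single-point MTS viability screen in KOPTK1 T-ALL cells: 2.5 μM compound or DMSO vehicle for 36 h; viability expressed relative to DMSO; 30% viability decrease used as screening threshold; two independent experiments in triplicate, mean ± SEM.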

For assay [4], the target named is Neurogenic locus notch homolog protein 1 (Homo sapiens) (UniProt P46531). The assay is described as follows: Inhibition of NOTCH1 signalling in human KOPTK1 cells harboring activating Notch1 gene mutations assessed as reduction in DELTEX1 mRNA expression at 2.5 uM incubated for 36 hrs by RT-PCR analysis. It is filed as cell-based. In outline:
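DELTEX1 (DTX1) relative gene expression measured in KOPTK1 cells after 36 h with 2.5 μM compound or DMSO vehicle; three independent experiments in triplicate, mean ± SEM.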

In assay [5] the test system is KOPTK1. The assay can be described thus: Induction of cell death in human KOPTK1 cells harboring activating Notch1 gene mutations assessed as increase in cleaved PARP protein expression at 2.5 uM incubated for 36 hrs by Western blot analysis. Format: functional, cell-based. A digest of the protocol: (§1)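 Western blot of KOPTK1 lysates probed for p27kip, full-length and cleaved PARP, β-actin as loading control.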

Assay [6] relates to KOPTK1. The assay can be described thus: Induction of cell death in human KOPTK1 cells harboring activating Notch1 gene mutations assessed as increase in p27kip protein expression at 2.5 uM incubated for 36 hrs by Western blot analysis. Format: functional, cell-based. In outline:
as §1

In a further assay the test system is Jurkat. The assay can be described thus: Antiproliferative activity against human Jurkat cells assessed as reduction in cell viability at 2.5 uM incubated for 36 hrs by MTS assay. It is filed as functional, cell-based.
The subject of a further assay is HaCaT. The assay is described as follows: Antiproliferative activity against immortalized human HaCaT cells assessed as reduction in cell viability at 2.5 uM incubated for 36 hrs by MTS assay. It is filed as functional, cell-based.

Sequence of Neurogenic locus notch homolog protein 1 (Homo sapiens) (P46531 whole entry, the tested form may be a part): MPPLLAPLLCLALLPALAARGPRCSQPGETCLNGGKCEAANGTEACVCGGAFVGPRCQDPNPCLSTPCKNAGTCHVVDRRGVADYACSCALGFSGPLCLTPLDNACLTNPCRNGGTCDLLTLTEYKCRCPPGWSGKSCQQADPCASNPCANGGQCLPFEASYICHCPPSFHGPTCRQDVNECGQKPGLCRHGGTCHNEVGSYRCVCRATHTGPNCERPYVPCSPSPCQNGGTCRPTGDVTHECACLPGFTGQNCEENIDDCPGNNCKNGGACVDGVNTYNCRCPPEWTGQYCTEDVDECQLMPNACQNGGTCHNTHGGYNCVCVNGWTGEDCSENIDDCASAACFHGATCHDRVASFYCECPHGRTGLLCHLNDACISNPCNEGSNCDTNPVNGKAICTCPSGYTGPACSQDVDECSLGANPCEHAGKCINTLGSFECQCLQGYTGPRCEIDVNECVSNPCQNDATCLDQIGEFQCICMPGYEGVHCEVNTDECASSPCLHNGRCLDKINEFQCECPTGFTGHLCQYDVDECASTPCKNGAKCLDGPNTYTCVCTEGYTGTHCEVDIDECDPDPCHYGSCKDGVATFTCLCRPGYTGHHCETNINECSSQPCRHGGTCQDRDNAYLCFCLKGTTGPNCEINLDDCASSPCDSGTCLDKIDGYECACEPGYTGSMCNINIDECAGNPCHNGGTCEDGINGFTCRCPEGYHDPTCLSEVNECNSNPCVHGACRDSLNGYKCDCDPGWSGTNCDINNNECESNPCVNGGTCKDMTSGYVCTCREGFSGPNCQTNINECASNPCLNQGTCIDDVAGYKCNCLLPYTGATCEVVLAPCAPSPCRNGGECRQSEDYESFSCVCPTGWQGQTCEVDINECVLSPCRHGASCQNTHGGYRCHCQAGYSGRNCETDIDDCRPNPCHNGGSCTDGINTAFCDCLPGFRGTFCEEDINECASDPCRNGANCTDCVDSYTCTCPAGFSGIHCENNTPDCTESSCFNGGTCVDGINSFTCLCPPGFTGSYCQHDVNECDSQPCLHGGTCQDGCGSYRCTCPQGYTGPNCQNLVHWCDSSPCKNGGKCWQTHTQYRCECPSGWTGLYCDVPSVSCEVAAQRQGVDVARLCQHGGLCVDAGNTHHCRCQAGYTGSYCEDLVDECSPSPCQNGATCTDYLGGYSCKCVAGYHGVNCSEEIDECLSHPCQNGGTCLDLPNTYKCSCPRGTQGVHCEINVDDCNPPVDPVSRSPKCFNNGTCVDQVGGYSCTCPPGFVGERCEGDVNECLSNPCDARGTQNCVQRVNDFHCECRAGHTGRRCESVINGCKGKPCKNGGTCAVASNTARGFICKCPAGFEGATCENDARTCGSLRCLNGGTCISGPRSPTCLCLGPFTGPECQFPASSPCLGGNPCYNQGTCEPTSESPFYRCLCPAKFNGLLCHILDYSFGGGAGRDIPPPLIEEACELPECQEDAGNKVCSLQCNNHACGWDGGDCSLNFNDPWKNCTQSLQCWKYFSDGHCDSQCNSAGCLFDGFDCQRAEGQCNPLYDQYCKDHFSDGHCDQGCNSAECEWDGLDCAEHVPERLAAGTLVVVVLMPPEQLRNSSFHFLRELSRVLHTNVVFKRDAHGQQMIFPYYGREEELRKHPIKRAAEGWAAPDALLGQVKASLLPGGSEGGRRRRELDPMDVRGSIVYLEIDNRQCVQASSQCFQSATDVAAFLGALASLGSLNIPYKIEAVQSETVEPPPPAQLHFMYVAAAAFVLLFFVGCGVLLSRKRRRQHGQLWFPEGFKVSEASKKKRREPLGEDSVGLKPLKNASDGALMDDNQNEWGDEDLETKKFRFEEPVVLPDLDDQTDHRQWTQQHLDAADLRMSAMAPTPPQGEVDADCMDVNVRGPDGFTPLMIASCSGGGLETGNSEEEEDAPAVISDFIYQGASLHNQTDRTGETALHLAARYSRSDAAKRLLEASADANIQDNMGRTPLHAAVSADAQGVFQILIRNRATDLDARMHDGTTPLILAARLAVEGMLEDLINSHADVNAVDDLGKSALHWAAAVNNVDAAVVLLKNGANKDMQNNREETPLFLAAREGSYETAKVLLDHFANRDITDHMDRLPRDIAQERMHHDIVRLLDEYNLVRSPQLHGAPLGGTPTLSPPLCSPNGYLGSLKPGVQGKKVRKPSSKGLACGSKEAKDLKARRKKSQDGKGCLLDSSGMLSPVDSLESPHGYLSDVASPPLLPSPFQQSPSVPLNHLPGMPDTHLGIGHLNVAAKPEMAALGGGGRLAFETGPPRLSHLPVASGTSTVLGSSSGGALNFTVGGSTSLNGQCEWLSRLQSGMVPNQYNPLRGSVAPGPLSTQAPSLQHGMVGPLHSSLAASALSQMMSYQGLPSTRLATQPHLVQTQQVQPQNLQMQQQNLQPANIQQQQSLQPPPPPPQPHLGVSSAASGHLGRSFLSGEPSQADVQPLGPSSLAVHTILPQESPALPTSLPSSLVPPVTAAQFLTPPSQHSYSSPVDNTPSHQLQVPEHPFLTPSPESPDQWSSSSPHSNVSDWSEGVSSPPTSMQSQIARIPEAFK

On to `COc1ccc(C(=O)/C=C/c2ccc(O)cc2)c(O)c1`, for which the inhibition entry in assay [1] and in assay [4] was “Active” throughout. Besides, the IC50 in the assay with KOPTK1 [2] stood at 1910 nM. For the same molecule, the Activity entry in the assay with KOPTK1 [3] is on record as “>=30%”.
On to `COc1ccc(C(=O)/C=C/c2ccc(O)c(C)c2)c(O)c1`, for which the inhibition entry in assay [1] and in assay [4] was “Active” throughout. The outcome in the assay with KOPTK1 [5] and in the assay on KOPTK1 [6] was Active. Further, the Activity result in the assay with KOPTK1 [3] was “>=30%”.
For `Cc1ccc(C(=O)/C=C/c2ccc(O)cc2)cc1`, the inhibition result in assay [1] and in assay [4] was “Active” each time. The outcome with KOPTK1 [5] was inactive. Also, the IC50 in the assay on KOPTK1 [2] worked out at 3830 nM. Further, the result with KOPTK1 [6] was Active. The Activity entry with KOPTK1 [3] is “>=30%”.
`COc1ccc(C(=O)C2CCc3cc(O)ccc3C2)c(O)c1` (racemic): the inhibition result in assay [1] and in assay [4] was “Active” throughout. The result in the assay with KOPTK1 [5] was inactive. The IC50 with KOPTK1 [2] came to 2460 nM. Further, the outcome with KOPTK1 [6] was Active. For the same molecule, in the assay on KOPTK1 [3], the Activity entry is given as “>=30%”.
Consider `COc1ccc2c(c1)CCC(C(=O)c1ccc(OC)cc1OC)C2` (racemic), for which the inhibition result in assay [1] and in assay [4] was “Active” throughout. The result in the assay on KOPTK1 [5], in the assay with Jurkat and in the assay on HaCaT was Active. The IC50 in the assay on KOPTK1 [2] worked out at 1370 nM. Further, the result in the assay on KOPTK1 [6] was inactive. For the same molecule, the Activity result in the assay on KOPTK1 [3] is reported as “>=30%”.
With `COc1ccc2c(c1)CC(C(=O)c1ccc(OC)cc1OC)CC2` (racemic), the inhibition entry in assay [1] and in assay [4] was “Active” each time. In addition, the outcome with KOPTK1 [5], with Jurkat and in the assay on HaCaT was Active. Also, in the assay with KOPTK1 [2], the IC50 came out at 720 nM. Besides, the result in the assay on KOPTK1 [6] was inactive. Further, the Activity entry in the assay on KOPTK1 [3] is “>=30%”.

The values are drawn from ChEMBL document CHEMBL4339229, “Chalcones and Chalcone-mimetic Derivatives as Notch Inhibitors in a Model of T-cell Acute Lymphoblastic Leukemia” (ACS Med Chem Lett, 2019).
